Measured values from ChEMBL document CHEMBL3045854, “Antifungal activity of 4-methyl-6-alkyl-2H-pyran-2-ones” (2006).
Values after ≈ are worked out from the molar mass of the structure shown.

Tests used:
[1] = test system: Globisporangium debaryanum; experiment: Antifungal activity against Pythium debaryanum assessed as inhibition of fungal growth; assay type: functional; conditions: read-out: ED50 (the source's name)
How it was run: (§1)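 Poisoned food technique on PDA, final 250, 125, 100, 50, 25 and 10 µg/mL, diluted in acetone from a 1000 µg/mL stock; acetone-only control. A 5 mm × 5 mm plug from the growing edge of a 2-week-old colony was placed at plate centre and incubated at 28 °C until control plates were nearly fully grown. Colony diameter was measured; four replicates per treatment. Inhibition was Abbott-corrected and ED50 taken by probit analysis.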

Pythium aphanidermatum = experiment: Antifungal activity against Pythium aphanidermatum assessed as inhibition of fungal growth; assay type: functional; conditions: read-out: ED50 (the source's name); how it was run: as §1
Macrophomina phaseolina [2] = experiment: Antifungal activity against Macrophomina phaseolina assessed as inhibition of fungal growth; assay type: functional; conditions: read-out: ED50 (the source's name); how it was run: as §1
Macrophomina phaseolina [3] = experiment: Antifungal activity against Rhizoctonia bataticola assessed as inhibition of fungal growth; assay type: functional; conditions: read-out: ED50 (the source's name); how it was run: as §1
Rhizoctonia solani = experiment: Antifungal activity against Rhizoctonia solani Nees assessed as inhibition of fungal growth; assay type: functional; conditions: read-out: ED50 (the source's name); how it was run: as §1
Athelia rolfsii [4] = experiment: Antifungal activity against Athelia rolfsii assessed as inhibition of fungal growth; assay type: functional; conditions: Agroathelia rolfsii; read-out: ED50 (the source's name); how it was run: as §1
Athelia rolfsii [5] = experiment: Antifungal activity against Athelia rolfsii in tomato plants grown on fungal infested soil assessed as healthy tomato plants stands at 0.364 mL ai/150 cm3 of soil measured 35 days after transplanting; assay type: functional, Agroathelia rolfsii
How it was run: (§2)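 Greenhouse tomato seedlings in sieved, autoclaved composted soil infested with S. rolfsii chlamydospore inoculum (potato dextrose broth, 27 °C 7 days, then water, 20 °C 3-4 weeks; 10 flasks per 2.5 kg soil; incubated ~25 °C 5-7 days). Moistened infested soil treated with fungicide per 150 cm3 soil. Checks were uninfested soil and untreated infested soil. Wilting and mortality scored weekly to 35 days; proportion symptomless plants; repeated-measures ANOVA.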

Athelia rolfsii [6] = experiment: Antifungal activity against Athelia rolfsii in tomato plants grown on fungal infested soil assessed as healthy tomato plants stands at 1.46 mL ai/150 cm3 of soil measured 35 days after transplanting; assay type: functional, Agroathelia rolfsii; how it was run: as §2
Athelia rolfsii [7] = experiment: Antifungal activity against Athelia rolfsii in tomato plants grown on fungal infested soil assessed as healthy tomato plants stands at 0.728 mL ai/150 cm3 of soil measured 35 days after transplanting; assay type: functional, Agroathelia rolfsii; how it was run: as §2

SMILES | EC50 [1] [µg/mL] | EC50 (Pythium aphanidermatum) [µg/mL] | EC50 (Macrophomina phaseolina [2]) [µg/mL] | EC50 (Macrophomina phaseolina [3]) [µg/mL] | EC50 (Rhizoctonia solani) [µg/mL] | EC50 (Athelia rolfsii [4]) [µg/mL] | Activity (Athelia rolfsii [5]) [µg/mL] | Activity (Athelia rolfsii [6]) [µg/mL] | Activity (Athelia rolfsii [7]) [µg/mL]
CCCCCc1cc(C)cc(=O)o1 | 20.6 (≈ 114 µM) | 39.1 (≈ 217 µM) | 36.8 (≈ 204 µM) | 34.2 (≈ 190 µM) | 34.5 (≈ 191 µM) | 22.4 (≈ 125 µM) |  |  | 
CCCCC(CC)c1cc(C)cc(=O)o1 (configuration not stated) | 151 (≈ 725 µM) | 277 (≈ 1330 µM) | 262 (≈ 1260 µM) | 303 (≈ 1460 µM) | 184 (≈ 882 µM) | 349 (≈ 1680 µM) |  |  | 
Cc1cc(CCl)oc(=O)c1 | 102 (≈ 643 µM) | 122 (≈ 769 µM) | 72.1 (≈ 455 µM) | 111 (≈ 701 µM) | 22.8 (≈ 143 µM) | 46.9 (≈ 296 µM) |  |  | 
Cc1cc(C(C)C)oc(=O)c1 | 437 (≈ 2870 µM) | 475 (≈ 3120 µM) | 1210 (≈ 7930 µM) | 403 (≈ 2650 µM) | 437 (≈ 2870 µM) | 313 (≈ 2060 µM) |  |  | 
Cc1cc(CC(C)C)oc(=O)c1 | 37 (≈ 223 µM) | 52.4 (≈ 315 µM) | 47.3 (≈ 284 µM) | 68.4 (≈ 412 µM) | 48.7 (≈ 293 µM) | 39.5 (≈ 237 µM) |  |  | 
COCC(=O)N(c1c(C)cccc1C)C(C)C(=O)OC (configuration not stated) [METALAXYL] |  |  |  |  |  |  | 34.3 | 90.3 | 60
CCCc1cc(C)cc(=O)o1 | 288 (≈ 1890 µM) | 573 (≈ 3760 µM) | 329 (≈ 2160 µM) | 562 (≈ 3700 µM) | 149 (≈ 982 µM) | 251 (≈ 1650 µM) |  |  | 
C=C(C)c1cc(C)cc(=O)o1 | 189 (≈ 1260 µM) | 337 (≈ 2240 µM) | 338 (≈ 2250 µM) | 374 (≈ 2490 µM) | 206 (≈ 1370 µM) | 180 (≈ 1200 µM) |  |  | 
CC(C)=Cc1cc(C)cc(=O)o1 | 264 (≈ 1610 µM) | 206 (≈ 1250 µM) | 377 (≈ 2300 µM) | 328 (≈ 2000 µM) | 286 (≈ 1740 µM) | 323 (≈ 1960 µM) |  |  | 
CCCCCCCCCCc1cc(C)cc(=O)o1 | 594 (≈ 2370 µM) | 287 (≈ 1150 µM) | 548 (≈ 2190 µM) | 649 (≈ 2590 µM) | 267 (≈ 1070 µM) | 562 (≈ 2250 µM) |  |  | 
